Bioassay records from PubChem BioAssay.
Hits are enriched below; roughly 2.6% of the tested compounds scored in any of these assays.
LMPTP inh: LMPTP phosphatase inhibitors, primary screen, biochemical, fluorescence intensity, uHTS | recombinant LMPTP-A, OMFP fluorogenic substrate | inhibition, % at 20 µM | 0.22% of 360,000 active | AID 651560, 2012;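 active = compounds that cut the enzyme signal by at least half of the control window in the single-dose screen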;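 note: plate controls were DMSO wells with enzyme plus substrate for no effect and substrate without enzyme for full effect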
Target sequence (P24666 whole entry, looked up): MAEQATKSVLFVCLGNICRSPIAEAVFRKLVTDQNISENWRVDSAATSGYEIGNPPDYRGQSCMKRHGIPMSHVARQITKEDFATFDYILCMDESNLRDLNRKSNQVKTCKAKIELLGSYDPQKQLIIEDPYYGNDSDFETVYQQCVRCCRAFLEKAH
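Test system – LMPTP-A phosphatase enzyme · Quantity – 0.625 nM LMPTP-A final · Reagent – OMFP substrate, 400 µM final · Dosing – one test concentration per compound, 20 µM, with 3% DMSO overall · Timing – 50 min enzyme reaction at room temperature, protected from light · Detection – fluorescence intensity · Controls – substrate-only low control, DMSO enzyme-plus-substrate high control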
NadD inh: inhibitors of S. aureus NadD, primary screen, biochemical, colorimetric, uHTS. purified NadD enzyme, colorimetric absorbance read-out. Nicotinate-nucleotide adenylyltransferase NadD (Staphylococcus aureus N315). 0.78% of 360,000 active. inhibition, % at 20 µM; in the data active = inhibition above about 26%
STEP inh: STEP phosphatase inhibitors, primary screen, biochemical, fluorescence intensity, uHTS. Tyrosine-protein phosphatase non-receptor type 5 (Homo sapiens), P54829. recombinant STEP, OMFP fluorogenic substrate. inhibition, % at 20 µM. 0.25% of 360,000 active. AID 588621, 2011;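 active = inhibition at 20 µM, scaled per plate between control wells, above about 37%, limit read from the data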;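 note: 0% = DMSO with enzyme and substrate and 100% = substrate only without enzyme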
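System: STEP phosphatase, cell-free reaction; Buffer or medium: Bis-Tris pH 6.0 buffer with DTT, detergent; Incubation: 20 min at room temperature, dark; Measured by: fluorescence, 480/540 nm.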
rCAG binder-1: binders of r(CAG) RNA repeats, primary screen, biochemical, fluorescence; r(CAG) RNA repeat, TO-PRO-1 dye displacement fluorescence; inhibition, % at 3 µM; 1.3% of 370,000 active; AID 651821, 2012;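 active = inhibition above the plate cutoff, the mean of all test compounds on that plate plus 3 SD, cut at about 35% in these data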;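 note: 0% = DMSO alone and 100% = 100 µM mitoxantrone as full dye displacement; higher means more dye released from RNA so lower well fluorescence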
Scp1 inh: Scp-1 phosphatase inhibitors, primary screen, biochemical, colorimetric, uHTS; Carboxy-terminal domain RNA polymerase II polypeptide A small phosphatase 1 (Homo …; AID 493091, 2011; 0.88% of 340,000 active; Recombinant Scp1, phosphopeptide, malachite green phosphate absorbance; inhibition, % at 20 µM;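 active = inhibition above about 50% at 20 µM, limit read from the data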;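 note: plate controls were DMSO wells with enzyme for no effect and wells lacking enzyme for full effect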
Target sequence (Q9GZU7 76-261 limits assumed): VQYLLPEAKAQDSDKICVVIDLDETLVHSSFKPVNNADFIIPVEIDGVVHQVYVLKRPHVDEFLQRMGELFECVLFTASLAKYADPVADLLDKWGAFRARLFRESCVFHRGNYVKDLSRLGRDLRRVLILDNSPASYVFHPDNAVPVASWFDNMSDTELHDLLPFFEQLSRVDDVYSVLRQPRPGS
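Test system: SCP-1 phosphatase catalytic domain, residues 76-261 | Compound dosing: One concentration, 20 µM, with 1.0% DMSO | Schedule: 45 min room-temperature reaction, 5 min colour, 30 min stabiliser | Detection: Absorbance at 630 nm | Read-out basis: % inhibition of SCP-1 phosphate liberation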
NadD inh conf: inhibitors of S. aureus NadD, confirmation, biochemical, colorimetric, single concentration | 13% of 2,000 active | purified S. aureus NadD, colorimetric enzyme assay | shares compounds with NadD inh | inhibition, % at 20 µM; in the data active = inhibition mostly above about 42%, no sharp cut-off; inactive = mostly below about 42%
rCAG binder conf: small molecules binding CAG repeat RNA – biochemical, fluorescence, confirmation. shares compounds with rCAG binder-1. r(CAG) RNA repeat, TO-PRO-1 dye displacement fluorescence. inhibition, % at 3 µM. 70% of 4,300 active;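 active = inhibition above a per-plate cutoff, the mean inhibition of sample wells plus 3 SD, cut at about 35% in these data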;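 note: loss of TO-PRO-1 fluorescence as compound displaces dye from 1x1 AA loop RNA; 0% = DMSO only wells and 100% = 100 µM mitoxantrone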
dCAG dye counter: displacement of TO-PRO-1 from CAG DNA duplex, counter-screen for rCAG RNA repeat binder project, biochemical, fluorescence, TO-PRO-1 dye, d(CAG) DNA oligo; shares compounds with rCAG binder-1; d(CAG) DNA oligo TO-PRO-1 dye displacement; inhibition, % at 3 µM; 94% of 4,300 active; AID 652068, 2013;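 active = inhibition above its plate's cutoff, the mean test-well inhibition plus 3 SD, cut at about 4.8% in these data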;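 note: 0% = DNA dye mix with DMSO and 100% = 100 µM mitoxantrone; hits displace the dye from DNA and so lower well fluorescence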
DNA CAG DR: inhibitors of DNA CAG/GTC TO-PRO-1 complex, dose response, counter-screen for rCAG RNA repeat binder project, biochemical, fluorescence, TO-PRO-1 dye | IC50, µM | DNA CAG/GTC duplex TO-PRO-1 dye displacement fluorescence | shares compounds with rCAG binder-1 | 20% of 250 active; in the data active = IC50 below about 10 µM
dCAG TOPRO ctr: TO-PRO-1 dye complex inhibitors on d(CAG) DNA, dose response, counter-screen, biochemical, fluorescence, late stage | IC50, µM | d(CAG) DNA duplex TO-PRO-1 dye displacement | 80% of 30 active | shares compounds with rCAG binder-1
rCAG binder-2: molecules binding r(CAG) RNA repeats, late stage dose response, late-stage follow-up, biochemical, fluorescence, dose response, powder samples; r(CAG) RNA TO-PRO-1 dye displacement; 100% of 30 active; IC50, µM; shares compounds with rCAG binder-1
Numbers without * were called inactive; i = inactive; / = no result given. Unless noted, the rule behind the calls is not given here.

SMILES	LMPTP inh	NadD inh	STEP inh	rCAG binder-1	Scp1 inh	NadD inh conf	rCAG binder conf	dCAG dye counter	others
Cc1ccc(-c2cc(C(=O)Nc3ccc(S(=O)(=O)Nc4onc(C)c4C)cc3)c3ccccc3n2)cc1	1	31*	-3	87*	2	66*	86*	61*
CCCCOCCCNC(=O)C[C@H]1C[C@@]2(C(=O)OC)C(=C[C@H](C3CCCC3)O[C@@H]2C)N(Cc2ccco2)C1=O	/	/	/	6	/	/	/	/
O=C(NNc1nc2ccc(Cl)cc2s1)c1cc(-c2cccs2)nc2ccccc12	3	44*	2	55*	7	48*	50*	25*
COc1ccc(O)c(C(=O)c2cc(SCC(=O)O)c3nc4sc5c(c4c(=O)n3c2)CCCC5)c1	16	46*	15	42*	34	36	89*	63*
Cc1cc(C)c2nc(NNC(=O)c3ccc(S(=O)(=O)N4CC(C)CC(C)C4)cc3)sc2c1 (centres undefined)	2	34*	3	43*	-1	24	49*	24*
O=C(Nc1ccc(S(=O)(=O)Nc2nccs2)cc1)c1cc(-c2ccccc2Cl)nc2ccccc12	-1	67*	-2	76*	-5	65*	77*	41*
O=C1NN(c2ccccc2)C(=O)/C1=C\c1ccccc1	-2	5	6	10	0	/	/	/
CC1CCc2c(sc(Nc3nc4c(F)cccc4s3)c2C(N)=O)C1 (centres undefined)	2	36*	3	42*	-5	8	26	14*
O=S(=O)(Nc1nccs1)c1ccc(Nc2nnc(-c3ccccc3)c3ccccc23)cc1	4	64*	1	54*	9	62*	65*	27*
CC(C)(C)S(=O)N1Cc2cc(C(=O)NCc3ccc4c(c3)OCO4)nc(-c3cccc(-c4ccccc4)c3)c2[C@@H]1CCO (some centres undefined)	5	0	1	12	/	/	/	/
COc1ccc(-n2c(SCC(=O)Nc3cc(C)c(NC(=O)c4ccccc4)cc3OC)nnc2-c2ccco2)cc1	/	/	/	12	/	/	/	/
CCOc1ccc(CCNC(=O)C2CC=CCC2C(=O)OC(C)C)cc1OCC (centres undefined)	-1	-5	3	-13	-4	/	/	/
COc1ccc(OC)c(/C=C/C(=O)OCC(=O)Nc2nnc(-c3ccccc3)o2)c1	3	44*	0	45*	14	60*	41*	15*
CC(=O)N1CCCN(S(=O)(=O)c2ccc3c(c2)n(C)c(=O)c(=O)n3C)CC1	/	/	/	4	/	/	/	/
COCCCNC(=O)c1nnn2c1nc(N)c1cc(Cl)ccc12	/	/	/	5	/	/	/	/
Cc1ccc2nc(N3C(=O)C(O)=C(C(=O)c4ccco4)C3c3ccc(C)o3)sc2c1 (centres undefined)	3	26*	8	49*	9	35	72*	33*	DNA CAG DR=3.8*;dCAG TOPRO ctr=2*;rCAG binder-2=0.92*
CCCCC[C@@H]1[C@@H]2C(=C(OCC)C[C@@H]3C(=O)N(c4ccccc4)C(=O)[C@H]23)[C@H](c2ccccc2)N1S(=O)(=O)c1ccc(C)cc1	0	1	4	9	/	/	/	/
O=C(O)c1ccc(/C=N/NC(=O)c2ccc(CN3c4cccc5cccc(c45)S3(=O)=O)cc2)cc1	18	30*	0	67*	24	66*	68*	31*
CCOc1ccc(C2Nc3cccc4cccc(c34)N2)cc1OC	9	20	6	11	3	/	/	/
CC(C)(C)C(=O)Nc1scc(-c2ccc(-c3ccccc3)cc2)c1C(=O)O	0	3	2	34	-10	/	/	/
CCN(CC)c1ccc(S(=O)(=O)Nc2cc(Cl)ccc2Cl)cc1NC(=S)NC(=O)C1CCCC1	3	31*	0	65*	-5	15	71*	35*
CCN(CC)C(=O)CC[C@H]1CC[C@]2(CCCN(c3ccccc3)C2)O1	/	/	/	4	/	/	/	/
O=C(/C=C/c1ccc(O)c(O)c1)NC(=O)c1ccccc1O	1	1	0	7	15	/	/	/
O=C(CN1C(=O)/C(=C\c2cccs2)SC1=S)Nc1cccc(C(=O)O)c1	0	6	-1	15	-11	/	/	/
O=c1oc2ccccc2c(Nc2cccc3cccnc23)c1[N+](=O)[O-]	-1	1	1	4	-7	/	/	/
SMILES	LMPTP inh	NadD inh	STEP inh	rCAG binder-1	Scp1 inh	NadD inh conf	rCAG binder conf	dCAG dye counter	others
Cn1c(Cc2cccs2)nnc1SCC(=O)Nc1ccc2c(c1)OCCO2	/	/	/	2	/	/	/	/
Cc1cccc2sc(NNC(=O)c3cc(=O)c4ccccc4o3)nc12	3	45*	0	54*	-7	60*	78*	35*
O=C(C1=C(O)C(=O)N(c2nc3ccc(Cl)cc3s2)C1c1ccco1)c1ccco1 (centres undefined)	60*	56*	28	68*	64*	51*	72*	33*	DNA CAG DR=3.5*;dCAG TOPRO ctr=2.9*;rCAG binder-2=1.3*
O=C(CSc1nnc(-c2ccco2)n1-c1ccc(Cl)cc1)Nc1ccccc1-c1ccccc1	/	/	/	3	/	/	/	/
Cc1ccc2sc(NNC(=O)c3cc(=O)c4ccccc4o3)nc2c1C	5	64*	5	75*	44	70*	86*	45*
CCc1nnc(NS(=O)(=O)c2ccc(NC(=S)NC(=O)c3ccncc3)cc2)s1	-2	0	1	19	-1	/	/	/
